In ChEMBL document CHEMBL4152387, “Discovery of a Potent Grp94 Selective Inhibitor with Anti-Inflammatory Efficacy in a Mouse Model of Ulcerative Colitis” (J Med Chem, 2018):
Activity calls are given as the source filed them. The rule behind the calls is not given here.

Columns and labels:
[1] = biological target: T1, Heat shock protein HSP 90-alpha (Homo sapiens, UniProt P07900); assay: Inhibition of FITC-geldanamycin binding to human His-tagged HSP90alpha N-terminal domain (1 to 236 residues) expressed in Escherichia coli BL21star (DE3) at 100 uM after 4 hrs by FP assay relative to control
Procedure, shortened: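 Hsp90αN (15 nM final) with GM-FITC (6 nM final) and compound in HEPES/KCl/MgCl2 buffer pH 7.4 with NP40, DTT, BGG; 4 h at 4 °C in dark; FP at ex 485/em 535 nm; inhibition computed against GM-FITC-only and protein-plus-probe controls; n = 3.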

[2] = Inhibition of FITC-geldanamycin binding to dog GST-tagged GRP94 N41 deletion mutant (69 to 337 residues) expressed in Escherichia coli BL21star (DE3) after 4 hrs by GM-FITC-based FP assay; parameters: species or system Canis lupus familiaris
Canis lupus familiaris = organism: Canis lupus familiaris; assay: Inhibition of FITC-geldanamycin binding to dog GST-tagged GRP94 N41 deletion mutant (69 to 337 residues) expressed in Escherichia coli BL21star (DE3) at 100 uM after 4 hrs by FP assay relative to control
[3] = biological target: T1, Heat shock protein HSP 90-alpha; assay: Inhibition of FITC-geldanamycin binding to HSP90alpha (unknown origin) incubated for 5 hrs by fluorescence polarization assay
Endoplasmin [4] = biological target: Endoplasmin (Canis lupus familiaris, UniProt P41148); assay: Inhibition of FITC-geldanamycin binding to canine GRP94 incubated for 5 hrs by fluorescence polarization assay
Endoplasmin [5] = biological target: Endoplasmin (Homo sapiens, UniProt P14625); assay: Binding affinity to GRP94 N-domain (unknown origin)
Homo sapiens = organism: Homo sapiens; assay: Selectivity ratio of IC50 for inhibition of human recombinant HSP90alpha expressed in Escherichia coli by fluorescence polarization assay to IC50 for inhibition of GRP94 (unknown origin)
[6] = biological target: T1, Heat shock protein HSP 90-alpha; assay: Inhibition of human recombinant HSP90alpha expressed in Escherichia coli by fluorescence polarization assay
[7] = biological target: T1, Heat shock protein HSP 90-alpha; assay: Inhibition of HSP90alpha in human PANC1 cells assessed as akt degradation at 1 uM after 36 hrs by Western blot analysis; type: cell-based
Procedure, shortened: (§1)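 Panc-1 cells treated 36 h; total protein lysate with protease/phosphatase inhibitors; equal protein by BCA on SDS-PAGE, PVDF, Western blot for Hsp70 and Akt, β-actin loading control; AT13387 reference.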

Heat shock protein HSP90 = Heat shock protein HSP90 (Homo sapiens, UniProt P07900+P08238); assay: Inhibition of FITC-geldanamycin binding to human His-tagged HSP90alpha N-terminal domain (1 to 236 residues) expressed in Escherichia coli BL21star (DE3) after 4 hrs by FP assay relative to control
[8] = biological target: T1, Heat shock protein HSP 90-alpha; assay: Inhibition of HSP90alpha in human PANC1 cells assessed as up-regulation of Hsp70 at 1 uM after 36 hrs by Western blot analysis; type: cell-based; procedure, shortened: as §1

Sequence of Endoplasmin (Canis lupus familiaris, UniProt P41148) (P41148 whole entry): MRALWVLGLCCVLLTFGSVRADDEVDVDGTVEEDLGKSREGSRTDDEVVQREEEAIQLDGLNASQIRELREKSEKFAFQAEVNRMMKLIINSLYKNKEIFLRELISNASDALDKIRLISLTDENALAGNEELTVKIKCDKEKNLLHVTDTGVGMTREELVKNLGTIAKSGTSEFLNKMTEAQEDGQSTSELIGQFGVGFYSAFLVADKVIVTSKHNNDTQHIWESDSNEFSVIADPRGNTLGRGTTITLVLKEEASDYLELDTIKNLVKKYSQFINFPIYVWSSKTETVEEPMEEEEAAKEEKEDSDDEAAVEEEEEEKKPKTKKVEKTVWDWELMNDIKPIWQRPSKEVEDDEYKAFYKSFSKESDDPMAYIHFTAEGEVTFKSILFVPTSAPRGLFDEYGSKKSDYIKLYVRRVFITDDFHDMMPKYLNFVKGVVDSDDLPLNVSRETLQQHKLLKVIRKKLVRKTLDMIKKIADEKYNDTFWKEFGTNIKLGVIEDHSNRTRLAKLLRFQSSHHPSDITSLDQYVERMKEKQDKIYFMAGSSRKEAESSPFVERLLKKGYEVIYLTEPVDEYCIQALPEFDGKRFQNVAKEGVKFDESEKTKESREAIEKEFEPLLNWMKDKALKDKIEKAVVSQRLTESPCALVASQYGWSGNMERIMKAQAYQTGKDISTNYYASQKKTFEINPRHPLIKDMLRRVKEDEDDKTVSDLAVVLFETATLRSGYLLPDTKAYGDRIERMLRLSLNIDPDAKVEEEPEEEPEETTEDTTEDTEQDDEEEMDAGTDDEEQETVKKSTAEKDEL
Sequence of Endoplasmin (Homo sapiens, UniProt P14625) (P14625 whole entry): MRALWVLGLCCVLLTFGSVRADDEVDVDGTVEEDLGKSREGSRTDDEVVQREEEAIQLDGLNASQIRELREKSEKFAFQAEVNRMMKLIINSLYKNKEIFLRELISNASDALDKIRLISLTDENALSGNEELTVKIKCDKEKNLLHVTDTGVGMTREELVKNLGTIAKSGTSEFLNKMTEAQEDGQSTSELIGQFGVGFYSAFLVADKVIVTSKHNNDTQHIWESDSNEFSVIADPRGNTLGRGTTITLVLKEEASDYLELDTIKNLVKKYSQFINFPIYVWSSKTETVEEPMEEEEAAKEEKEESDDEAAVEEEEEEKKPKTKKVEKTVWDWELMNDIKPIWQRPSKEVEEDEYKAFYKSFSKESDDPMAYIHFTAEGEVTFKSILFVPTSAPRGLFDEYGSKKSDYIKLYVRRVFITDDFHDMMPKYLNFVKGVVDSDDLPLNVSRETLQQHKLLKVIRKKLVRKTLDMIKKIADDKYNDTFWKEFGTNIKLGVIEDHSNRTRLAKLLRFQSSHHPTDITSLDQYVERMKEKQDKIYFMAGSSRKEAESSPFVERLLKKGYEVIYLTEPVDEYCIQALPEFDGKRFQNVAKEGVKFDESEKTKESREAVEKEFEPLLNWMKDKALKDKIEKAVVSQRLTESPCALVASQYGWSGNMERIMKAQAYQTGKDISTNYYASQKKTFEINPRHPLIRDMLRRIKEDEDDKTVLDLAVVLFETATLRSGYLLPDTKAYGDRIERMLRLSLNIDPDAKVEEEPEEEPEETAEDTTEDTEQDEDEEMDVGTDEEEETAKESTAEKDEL

SMILES	inhibition (INH) [1]	IC50 [2] [nM]	inhibition (Canis lupus familiaris)	further results
Cc1ccc(-c2ccc(N[C@H]3CC[C@H](O)CC3)c(C(N)=O)c2)c(C)c1	Not Active	1220	91%	–
COC(=O)c1c(O)cc(O)c(Cl)c1CCC(=O)NC1=CC(=O)C(OC)=CC1=O	–	–	–	Kd [3]: 870 nM; Kd (Endoplasmin [4]): 520 nM
COc1ccc(-c2ccc(N[C@H]3CC[C@H](O)CC3)c(C(N)=O)c2)cc1	Not Active	500	100%	–
Cc1ccc(-c2ccc(N[C@H]3CC[C@H](O)CC3)c(C(N)=O)c2)cc1	Not Active	340	100%	–
Cc1cccc(C)c1-c1ccc(N[C@H]2CC[C@H](O)CC2)c(C(N)=O)c1	Not Active	1420	100%	–
C#CCCCn1cnc(N)c2nc(Sc3ccc(C)cc3C)nc1-2	–	–	–	IC50 (Endoplasmin [5]): 11800 nM; Ratio IC50 (Homo sapiens): > 21; IC50 [6]: > 250000 nM
CC(C)CNc1ccc(-c2ccc(C(C)C)cc2)cc1C(N)=O	Not Active	2320	96%	–
NC(=O)c1cc(-c2ccccc2Cl)ccc1N[C@H]1CC[C@H](O)CC1	Not Active	2720	100%	–
CC(N)C(=O)N1CCC(Nc2ccc(-c3ccc(C(C)C)cc3)cc2C(N)=O)CC1 (stereo unspecified)	Not Active	370	88%	–
CCc1ccc(-c2ccc(N[C@H]3CC[C@H](O)CC3)c(C(N)=O)c2)cc1	Not Active	7	100%	–
NC(=O)c1cc(-c2ccccc2)ccc1N[C@H]1CC[C@H](O)CC1	Not Active	2770	93%	–
CC(C)c1ccc(-c2ccc(NC3CCNCC3)c(C(N)=O)c2)cc1	Not Active	470	100%	–
CC(C)c1ccc(-c2ccc(NC3CCCC3)c(C(N)=O)c2)cc1	Not Active	3110	89%	–
CC(C)c1ccc(-c2ccc(NC3CCN(C(=O)CCCCCN)CC3)c(C(N)=O)c2)cc1	Not Active	150	100%	–
CC(C)c1ccc(-c2ccc(N[C@H]3CCOC3)c(C(N)=O)c2)cc1	Not Active	130	95%	–
CC(C)c1ccc(-c2ccc(NC3CCN(C(=O)CCN)CC3)c(C(N)=O)c2)cc1	Not Active	220	96%	–
Cc1ccccc1-c1ccc(N[C@H]2CC[C@H](O)CC2)c(C(N)=O)c1	Not Active	1810	90%	–
NC(=O)c1cc(-c2ccc(Cl)cc2)ccc1N[C@H]1CC[C@H](O)CC1	Not Active	170	100%	–
NC(=O)c1cc(-c2ccc3ccccc3c2)ccc1N[C@H]1CC[C@H](O)CC1	Not Active	12600	75%	–
NC(=O)c1cc(-c2cccc3ccccc23)ccc1N[C@H]1CC[C@H](O)CC1	Not Active	–	0%	–
CC(C)c1ccc(-c2ccc(NC3CCN(C(=O)C(N)C(C)C)CC3)c(C(N)=O)c2)cc1 (stereo unspecified)	Not Active	450	91%	–
Cc1cccc(-c2ccc(N[C@H]3CC[C@H](O)CC3)c(C(N)=O)c2)c1C	Not Active	460	81%	–
NC(=O)c1cc(-c2cccc(Cl)c2Cl)ccc1N[C@H]1CC[C@H](O)CC1	Not Active	310	100%	–
CC(C)(C)c1ccc(-c2ccc(N[C@H]3CC[C@H](O)CC3)c(C(N)=O)c2)cc1	Not Active	790	100%	–
CC(=O)N1CCC(Nc2ccc(-c3ccc(C(C)C)cc3)cc2C(N)=O)CC1	Not Active	55	100%	–
CC(C)c1cc(C(=O)N2Cc3ccc(CN4CCN(C)CC4)cc3C2)c(O)cc1O [ONALESPIB]	–	20	100%	inhibition (INH) [7]: Active; IC50 (Heat shock protein HSP90): 22 nM; inhibition (INH) [8]: Active
COc1cccc(-c2ccc(N[C@H]3CC[C@H](O)CC3)c(C(N)=O)c2)c1	Not Active	4750	100%	–
CC[C@H](C)[C@H](N)C(=O)N1CCC(Nc2ccc(-c3ccc(C(C)C)cc3)cc2C(N)=O)CC1	Not Active	470	92%	–
NC(=O)c1cc(-c2cccc(Cl)c2)ccc1N[C@H]1CC[C@H](O)CC1	Not Active	2030	100%	–
CC(C)c1ccc(-c2ccc(NCC3CCCCC3)c(C(N)=O)c2)cc1	Not Active	–	inactive	–

Continued, in another order:

inhibition (INH) [1]	IC50 [2] [nM]	inhibition (Canis lupus familiaris)	SMILES	further results
Not Active	370	97%	CC(C)c1ccc(-c2ccc(NC3CCCCC3)c(C(N)=O)c2)cc1	–
Not Active	24700	66%	NC(=O)c1cc(-c2cc(Cl)cc(Cl)c2)ccc1N[C@H]1CC[C@H](O)CC1	–
–	97	100%	CC1(C)CC(=O)c2c(C(F)(F)F)nn(-c3ccc(C(N)=O)c(N[C@H]4CC[C@H](O)CC4)c3)c2C1 [SNX-2112]	–
Not Active	1110	100%	Cc1cc(C)c(-c2ccc(N[C@H]3CC[C@H](O)CC3)c(C(N)=O)c2)c(C)c1	–
Not Active	73	100%	CC(C)c1ccc(-c2ccc(NC3CCOCC3)c(C(N)=O)c2)cc1	–
Not Active	1160	100%	Cc1cccc(-c2ccc(N[C@H]3CC[C@H](O)CC3)c(C(N)=O)c2)c1	–
Not Active	11500	89%	COc1ccccc1-c1ccc(N[C@H]2CC[C@H](O)CC2)c(C(N)=O)c1	–
Not Active	–	0%	NC(=O)c1cc(-c2ccc(-n3cccc3)cc2)ccc1N[C@H]1CC[C@H](O)CC1	–
Not Active	140	100%	NC(=O)c1cc(-c2c(Cl)cccc2Cl)ccc1N[C@H]1CC[C@H](O)CC1	–
Not Active	930	96%	COCCNc1ccc(-c2ccc(C(C)C)cc2)cc1C(N)=O	–
Not Active	710	100%	Cc1ccc(-c2ccc(N[C@H]3CC[C@H](O)CC3)c(C(N)=O)c2)cc1C	–
Not Active	53	100%	CCCc1ccc(-c2ccc(N[C@H]3CC[C@H](O)CC3)c(C(N)=O)c2)cc1	–
Not Active	480	89%	CC(C)C[C@H](N)C(=O)N1CCC(Nc2ccc(-c3ccc(C(C)C)cc3)cc2C(N)=O)CC1	–
Not Active	19700	72%	Cc1cc(C)cc(-c2ccc(N[C@H]3CC[C@H](O)CC3)c(C(N)=O)c2)c1	–
Not Active	2060	92%	CCc1ccccc1-c1ccc(N[C@H]2CC[C@H](O)CC2)c(C(N)=O)c1	–
Not Active	210	100%	CC(C)c1ccc(-c2ccc(NC3CCN(C(=O)CN)CC3)c(C(N)=O)c2)cc1	–
Not Active	600	100%	NC(=O)c1cc(-c2ccc(Cl)c(Cl)c2)ccc1N[C@H]1CC[C@H](O)CC1	–
Not Active	490	100%	CCOc1ccc(-c2ccc(N[C@H]3CC[C@H](O)CC3)c(C(N)=O)c2)cc1	–
